The record followed here is article PMC12667952 (bioRxiv, 2025).

Data set [1] deals with T1, hGlyT2^D633E (Homo sapiens, UniProt Q9Y345, D633E).
T1 sequence (Q9Y345 1-797 D633E): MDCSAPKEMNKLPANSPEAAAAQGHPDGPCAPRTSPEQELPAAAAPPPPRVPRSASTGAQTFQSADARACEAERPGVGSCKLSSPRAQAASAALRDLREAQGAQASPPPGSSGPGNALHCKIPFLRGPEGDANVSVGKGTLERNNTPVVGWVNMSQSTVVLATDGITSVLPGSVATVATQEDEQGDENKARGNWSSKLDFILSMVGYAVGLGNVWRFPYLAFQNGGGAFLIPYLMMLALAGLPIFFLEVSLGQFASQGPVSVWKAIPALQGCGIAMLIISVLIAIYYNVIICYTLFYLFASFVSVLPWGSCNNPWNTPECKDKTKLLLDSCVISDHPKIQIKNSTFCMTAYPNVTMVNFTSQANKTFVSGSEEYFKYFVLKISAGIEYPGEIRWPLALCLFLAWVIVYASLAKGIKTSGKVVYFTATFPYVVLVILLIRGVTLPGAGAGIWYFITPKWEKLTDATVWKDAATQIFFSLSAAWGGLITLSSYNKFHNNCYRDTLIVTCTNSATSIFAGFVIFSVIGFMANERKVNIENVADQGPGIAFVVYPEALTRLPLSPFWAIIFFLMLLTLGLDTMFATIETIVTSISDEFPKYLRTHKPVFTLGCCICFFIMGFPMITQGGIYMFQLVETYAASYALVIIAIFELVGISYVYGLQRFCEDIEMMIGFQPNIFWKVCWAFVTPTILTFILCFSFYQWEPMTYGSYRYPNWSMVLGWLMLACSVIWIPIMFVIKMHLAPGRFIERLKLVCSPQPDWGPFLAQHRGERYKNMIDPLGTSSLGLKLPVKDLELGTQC
It counts as cell-based.

Data set [2] deals with T2, hGlyT2^WT (Homo sapiens, UniProt Q9Y345).
T2 sequence (Q9Y345 1-797): T1 sequence (Q9Y345 1-797 D633E) with E633D
Nature of the data set: Sodium dependence of inhibition of glycine transport currents. The format is cell-based. The following applies: 300 μM glycine.

Data set [3] deals with T2, hGlyT2^WT. It counts as cell-based. To be noted: glycine concentration-dependent currents with co-applied inhibitor.
Data set [4] has as its target T2, hGlyT2^WT. Nature of the data set: Reversibility. The following applies: washout, hGlyT2^WT. The format is cell-based. The method in brief:
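Xenopus oocytes injected with 20 ng hGlyT2 WT cRNA and held 3–6 days at 18 °C. Glycine currents recorded by two-electrode voltage clamp at −60 mV. Test compound applied at a single concentration (10 μM maximum), then washed out. Recovery of 30 µM glycine-evoked currents followed to 30 min, normalised to pre-inhibitor current. n ≥ 5 from at least two frogs.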

Data set [5] concerns the target T1, hGlyT2^D633E. The data set is described as follows: Reversibility. It counts as cell-based.
For a further data set, the system named is CCI mice. Nature of the data set: Mechanical allodynia. It counts as in vivo, mouse. The following applies: for Peak reduction of response rate to von Frey stimulus: 3 hours. The essentials: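 CCI mice tested 14 days after surgery. […] A single 0.4 g von Frey filament (about 15% response in naïve mice) applied to the left hind plantar surface until it bent. Response rate recorded after dosing.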

The test system of a further data set is PSNL mice. Nature of the data set: Mechanical allodynia. The format is in vivo, mouse. To be noted: 50 mg/kg i.p., 90 mins.
A further data set has as its system naïve mice. Nature of the data set: Accelerating rotarod, motor coordination in naïve mice. It counts as in vivo, mouse. The essentials:
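Naïve mice trained for 3 days on an accelerating rotarod with large cylinders (3 sessions/day at 30-min intervals, 5 min acclimatisation each day), speed rising from 4 to 20 rpm over 180 s. Test compound given i.p. in 5% Solutol in PBS. Tested at t = 0 and 30, 60, 90, 120 and 180 min post-dose. Performance normalised to % baseline.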

Another data set relates to mice. The data set is described as follows: Grip strength test. It counts as in vivo, mouse. To be noted: 30 min post-injection.
A further data set concerns naïve, uninjured mice. The data set is described as follows: Respiratory function by whole-body plethysmography. The format is in vivo, mouse. The essentials:
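Whole-body plethysmography on naïve, uninjured mice in two parallel chambers linked to a pressure transducer. Mice briefly removed for injection, then returned. Breathing recorded for 5 min at 30, 60, 90, 120 and 180 min post-injection. Frequency, tidal volume and minute volume averaged and normalised to % baseline. […] Two-way ANOVA with Dunnett's test.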

Data set [6] addresses serotonin 2A (5-HT2A) receptor (Homo sapiens, UniProt P28223). The data set is described as follows: 5-HT2A receptor antagonist IC50 determination. The format is cell-based.
A further data set deals with adenosine receptors. Nature of the data set: Cerep panel off-target selectivity screen, adenosine receptors. To be noted: 1 × 10^-5 M. It counts as binding.

One may read the IC50 as the concentration that gives 50% inhibition.

SMILES strings stand for the structures. Residue numbers refer to the chain shown, from its start. “Also recorded” adds a separate entry of the source. Some results are limits rather than exact numbers.

Sequence of serotonin 2A (5-HT2A) receptor (P28223 whole entry, species assumed): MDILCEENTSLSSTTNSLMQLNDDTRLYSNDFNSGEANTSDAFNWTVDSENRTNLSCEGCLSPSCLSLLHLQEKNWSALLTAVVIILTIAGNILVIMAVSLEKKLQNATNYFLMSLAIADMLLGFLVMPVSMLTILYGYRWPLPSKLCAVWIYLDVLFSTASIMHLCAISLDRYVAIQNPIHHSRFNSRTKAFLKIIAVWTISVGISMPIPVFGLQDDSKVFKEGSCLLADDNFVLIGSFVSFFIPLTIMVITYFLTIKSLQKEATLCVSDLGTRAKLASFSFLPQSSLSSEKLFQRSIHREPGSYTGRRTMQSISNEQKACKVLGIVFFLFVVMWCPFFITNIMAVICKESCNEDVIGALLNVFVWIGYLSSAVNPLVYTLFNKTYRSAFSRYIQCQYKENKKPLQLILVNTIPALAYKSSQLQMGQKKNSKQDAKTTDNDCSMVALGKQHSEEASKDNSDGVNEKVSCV

For `CN(C)C1(CNC(=O)c2ccc3c(c2)CCN3C(=O)c2ccccc2)CCOCC1` [RPI-GLYT2–82, 1-benzoyl-N-((4-(dimethylamino)tetrahydro-2H-pyran-4-yl)methyl)indoline-5-carboxamide], the IC50 on hGlyT2^D633E [1] is more than 10 µM; at hGlyT2^WT [2] (IC50 at 20 mM Na+, 20 mM Na+, choline chloride substitute), 0.159 µM; at hGlyT2^WT [2] (IC50 at 100 mM Na+, 100 mM Na+), 0.279 µM; in data set [6], 1.9 µM. For the same molecule, the “Reduction in potency of inhibition, D633E versus WT” value on hGlyT2^D633E [1] is on record as more than 18 fold. Besides, the Mechanism of inhibition entry at hGlyT2^WT [3] is on record as “non-competitive inhibitor”. Moreover, at hGlyT2^WT [4], the “Reversibility of inhibition (recovery of glycine-induced currents)” value is listed as “recovered to pre-inhibition levels within five minutes”. For the same molecule, the “Washout of inhibitor from hGlyT2^D633E” value on hGlyT2^D633E [5] was “almost immediate”. Moreover, the “Peak reduction of response rate to von Frey stimulus” value is listed as 30% with CCI mice (CCI mice, 50 mg/kg i.p.); 42% in the data set on CCI mice (CCI mice, 100 mg/kg i.p.); 22.5% in the data set on PSNL mice. In the data set with CCI mice (CCI mice, 50 and 100 mg/kg i.p.), the “Time of maximum efficacy, mechanical allodynia” value is “between 90 minutes and 3 hours post-administration”. Moreover, the “Efficacy at alleviating mechanical allodynia compared to pregabalin” value in the data set with CCI mice (pregabalin 50 mg/kg) was “not as efficacious”. Also, the “Adverse neuromotor effects or muscle weakness (rotarod, grip strength, sedation)” value in the data set on naïve mice (50 mg/kg analgesic dose) is on record as “not associated with adverse neuromotor effects or muscle weakness”. Also, the Rotarod performance entry in the data set with naïve mice (250 mg/kg) is “transient reduction in rotarod performance”. Moreover, the “Initial reduction in baseline rotarod performance” value with naïve mice (250 mg/kg i.p., restored over the 90-minute time course) is reported as 61%. Besides, the “Grip strength (muscle weakness)” value is “not at 50 mg/kg” in the data set with mice (50 mg/kg) and “transient deficits in the grip-strength test; also recorded: transient muscle weakness” in the data set with mice (250 mg/kg, recovered at 60 minutes). Moreover, the “Respiration frequency, minute volume (MVb), tidal volume (TVb)” value in the data set on naïve, uninjured mice (50 mg/kg) is “did not change”. Moreover, in the data set on naïve, uninjured mice (250 mg/kg, frequency and MVb first hour, TVb first 30 minutes), the “Respiratory frequency, MVb and TVb” value is “transient changes”. In the data set with adenosine receptors, the “Activity at adenosine receptors” value is “inactive”.
